ChEMBL document CHEMBL1287652, “QSAR modeling, synthesis and bioassay of diverse leukemia RPMI-8226 cell line active agents” (2010)

Assays:
Assay type in all cases: functional
[1] = system: COLO 205; assay: Antitumor activity against human COLO205 cells at 10 uM after 48 hrs by sulforhodamine B assay relative to control; details: COLO 205, 48 h, values are per cent of control
Summary of the method: (§1)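 Single-dose screen in a 55-line panel. Cells in RPMI-1640 with 5% FBS and 2 mM glutamine were preincubated for 24 h, then exposed to compound (DMSO stock diluted in medium) for 48 h at 37 °C with 5% CO2. Cells were fixed with cold TCA, stained with 0.4% SRB in 1% acetic acid, and dye was solubilized in 10 mM Tris base and read at 515 nm. Growth is given as percent of untreated control.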

[2] = system: MDA-MB-231; assay: Antitumor activity against human MDA-MB-231 cells at 10 uM after 48 hrs by sulforhodamine B assay relative to control; details: MDA-MB-231, 48 h, values are per cent of control; summary of the method: as §1
[3] = system: HOP-92; assay: Antitumor activity against human HOP92 cells at 10 uM after 48 hrs by sulforhodamine B assay relative to control; details: HOP-92, 48 h, values are per cent of control; summary of the method: as §1
[4] = system: UACC-62; assay: Antitumor activity against human UACC62 cells at 10 uM after 48 hrs by sulforhodamine B assay relative to control; details: UACC-62, 48 h, values are per cent of control
Summary of the method: (§2)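 NCI panel line grown in RPMI-1640 with 5% FBS and 2 mM L-glutamine, plated at 5000–40,000 cells/well, 24 h preincubation. Single final 10 µM from DMSO stock, 48 h at 37 °C, 5% CO2. TCA fixation (10% adherent, 16% suspension), SRB stain, absorbance 515 nm. Percent growth relative to untreated control.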

[5] = system: LOX IMVI; assay: Antitumor activity against human LOXIMVI cells at 10 uM after 48 hrs by sulforhodamine B assay relative to control; details: values are per cent of control; summary of the method: as §1
[6] = system: NCI-H322M; assay: Antitumor activity against human NCI-H322M cells at 10 uM after 48 hrs by sulforhodamine B assay relative to control; details: values are per cent of control
Summary of the method: (§3)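 NCI panel lines were grown in RPMI-1640 with 5% FBS and 2 mM L-glutamine and seeded at 5000–40,000 cells/well according to doubling time. After 24 h at 37 °C, 5% CO2, one dose from a DMSO stock was added for 48 h. Cells were TCA-fixed (10% final adherent, 16% suspension), SRB-stained and read at 515 nm. Percent growth is relative to untreated control.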

[7] = system: PC-3; assay: Antitumor activity against human PC3 cells at 10 uM after 48 hrs by sulforhodamine B assay relative to control; details: PC-3, 48 h, values are per cent of control; summary of the method: as §3
[8] = system: NCI-H522; assay: Antitumor activity against human NCI-H522 cells at 10 uM after 48 hrs by sulforhodamine B assay relative to control; details: NCI-H522, 48 h, values are per cent of control; summary of the method: as §3
[9] = system: NCI-H460; assay: Antitumor activity against human NCI-H460 cells at 10 uM after 48 hrs by sulforhodamine B assay relative to control; details: NCI-H460, 48 h, values are per cent of control; summary of the method: as §3
[10] = system: SNB-75; assay: Antitumor activity against human SNB75 cells at 10 uM after 48 hrs by sulforhodamine B assay relative to control; details: SNB-75, 48 h, values are per cent of control; summary of the method: as §3
[11] = system: ACHN; assay: Antitumor activity against human ACHN cells at 10 uM after 48 hrs by sulforhodamine B assay relative to control; details: values are per cent of control; summary of the method: as §1
[12] = system: Malme-3M; assay: Antitumor activity against human MALME-3M cells at 10 uM after 48 hrs by sulforhodamine B assay relative to control; details: values are per cent of control; summary of the method: as §1
[13] = system: SNB-19; assay: Antitumor activity against human SNB19 cells at 10 uM after 48 hrs by sulforhodamine B assay relative to control; details: SNB-19, 48 h, values are per cent of control; summary of the method: as §3
[14] = system: CCRF-CEM; assay: Antitumor activity against human CCRF-CEM cells at 10 uM after 48 hrs by sulforhodamine B assay relative to control; details: values are per cent of control; summary of the method: as §1
[15] = system: NCI-H23; assay: Antitumor activity against human NCI-H23 cells at 10 uM after 48 hrs by sulforhodamine B assay relative to control; details: NCI-H23, 48 h, values are per cent of control; summary of the method: as §3
[16] = system: KM12; assay: Antitumor activity against human KM12 cells at 10 uM after 48 hrs by sulforhodamine B assay relative to control; details: KM12, 48 h, values are per cent of control; summary of the method: as §1
[17] = system: TK-10; assay: Antitumor activity against human TK10 cells at 10 uM after 48 hrs by sulforhodamine B assay relative to control; details: TK-10, 48 h, values are per cent of control; summary of the method: as §2
[18] = system: SR; assay: Antitumor activity against human SR cells at 10 uM after 48 hrs by sulforhodamine B assay relative to control; details: values are per cent of control; summary of the method: as §2
[19] = system: MDA-MB-468; assay: Antitumor activity against human MDA-MB-468 cells at 10 uM after 48 hrs by sulforhodamine B assay relative to control; details: MDA-MB-468, 48 h, values are per cent of control; summary of the method: as §3
[20] = system: SF-295; assay: Antitumor activity against human SF295 cells at 10 uM after 48 hrs by sulforhodamine B assay relative to control; details: SF-295, 48 h, values are per cent of control; summary of the method: as §3
[21] = system: IGROV-1; assay: Antitumor activity against human IGROV1 cells at 10 uM after 48 hrs by sulforhodamine B assay relative to control; details: IGROV-1, 48 h, values are per cent of control; summary of the method: as §1
[22] = system: SK-MEL-2; assay: Antitumor activity against human SK-MEL-2 cells at 10 uM after 48 hrs by sulforhodamine B assay relative to control; details: SK-MEL-2, 48 h, values are per cent of control; summary of the method: as §3
[23] = system: SN12C; assay: Antitumor activity against human SN12C cells at 10 uM after 48 hrs by sulforhodamine B assay relative to control; details: values are per cent of control; summary of the method: as §3
[24] = system: A498; assay: Antitumor activity against human A498 cells at 10 uM after 48 hrs by sulforhodamine B assay relative to control; details: A498, 48 h, values are per cent of control; summary of the method: as §1
[25] = system: SF-268; assay: Antitumor activity against human SF268 cells at 10 uM after 48 hrs by sulforhodamine B assay relative to control; details: SF-268, 48 h, values are per cent of control; summary of the method: as §3
[26] = system: 786-0; assay: Antitumor activity against human 786-0 cells at 10 uM after 48 hrs by sulforhodamine B assay relative to control; details: 786-0, 48 h, values are per cent of control; summary of the method: as §1
[27] = system: M14; assay: Antitumor activity against human M14 cells after 48 hrs by sulforhodamine B assay; details: M14, 48 h
Summary of the method: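 Cells were grown in RPMI-1640 with 5% FBS and 2 mM L-glutamine, plated at 5000–40,000 cells/well, and preincubated for 24 h. A time-zero plate was TCA-fixed. Compounds were added from DMSO stock at five concentrations for 48 h at 37 °C. Cells were fixed with TCA (adherent 10%, suspension 16%) and stained with SRB, and A515 was read. GI50 and TGI were calculated from Tz, control and test absorbances.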

Structure (SMILES)	growth, % of control at 10 µM [1]	growth, % of control at 10 µM [2]	growth, % of control at 10 µM [4]	growth, % of control at 10 µM [5]	growth, % of control at 10 µM [6]	growth, % of control at 10 µM [7]	growth, % of control at 10 µM [8]	growth, % of control at 10 µM [9]	growth, % of control at 10 µM [10]	growth, % of control at 10 µM [11]	growth, % of control at 10 µM [12]	growth, % of control at 10 µM [13]	growth, % of control at 10 µM [15]	growth, % of control at 10 µM [16]	growth, % of control at 10 µM [17]	growth, % of control at 10 µM [18]	growth, % of control at 10 µM [19]	growth, % of control at 10 µM [20]	growth, % of control at 10 µM [21]	growth, % of control at 10 µM [22]	other results
O=C(Nc1ccc(Cl)cc1)Nc1ccc(OCCCOc2ccc(NC(=O)Nc3ccc(Cl)cc3)cc2)cc1	166%	111%	98.9%	98.1%	102%	93%	91.6%	103%	92.2%	106%	101%	108%	96.5%	110%	129%	88.7%	114%	97.3%	85.1%	118%	growth, % of control at 10 µM [3]: 181%; growth, % of control at 10 µM [14]: 157%; growth, % of control at 10 µM [23]: 105%; growth, % of control at 10 µM [24]: 107%; growth, % of control at 10 µM [25]: 125%; growth, % of control at 10 µM [26]: 93.7%
COc1ccc(NC(=O)Nc2ccc(OCCCOc3ccc(NC(=O)Nc4ccc(OC)cc4)cc3)cc2)cc1	124%	93.3%	109%	99.3%	90.2%	108%	98.3%	96.8%	101%	> 100%	93.3%	94.5%	94.5%	117%	123%	90.4%	91.1%	71.7%	90.2%	108%	growth, % of control at 10 µM [3]: 81.5%; growth, % of control at 10 µM [23]: 87.3%; growth, % of control at 10 µM [24]: 144%; growth, % of control at 10 µM [25]: 103%; growth, % of control at 10 µM [26]: 86.9%
COc1ccc(NC(=O)Nc2ccccc2OCCCOc2ccccc2NC(=O)Nc2ccc(OC)cc2)cc1	18.6%	34%	3.9%	23.7%	82.4%	-36.5%	63.7%	17.7%	-34.8%	46.3%	55.1%	47.6%	2.8%	23.8%	22%	-39.7%	22.6%	49%	4.9%	65.8%	growth, % of control at 10 µM [14]: -7.12%; GI50 [27]: 45.7 µM; TGI [27]: > 100 µM; growth, % of control at 10 µM [23]: -21.3%; growth, % of control at 10 µM [24]: -9.3%; growth, % of control at 10 µM [25]: 50.7%; growth, % of control at 10 µM [26]: -31.5%
